Here are results for twelve molecules from ChEMBL document CHEMBL3108692, “Potent Targeting of the STAT3 Protein in Brain Cancer Stem Cells: A Promising Route for Treating Glioblastoma” (ACS Med Chem Lett, 2013).

Each structure is given as a SMILES string. Calls of active or inactive are those of the source. The rule behind the calls is not given here.

The inhibition is the drop in the measured response relative to a control, in per cent. Usually IC50 stands for the point on the concentration scale where inhibition reaches its midpoint. As a reminder, the Ki is a measure of affinity in units of concentration, obtained from inhibition or displacement.

The target of series [1] is T1, Signal transducer and activator of transcription 3 (Homo sapiens, UniProt P40763). The series is described as follows: Competitive binding affinity to STAT3 SH2 domain (unknown origin) assessed as inhibition of interaction with FAMpYLPQTV after 15 to 30 mins by fluorescent polarization assay.
T1 sequence (P40763 whole entry, the tested form may be a part): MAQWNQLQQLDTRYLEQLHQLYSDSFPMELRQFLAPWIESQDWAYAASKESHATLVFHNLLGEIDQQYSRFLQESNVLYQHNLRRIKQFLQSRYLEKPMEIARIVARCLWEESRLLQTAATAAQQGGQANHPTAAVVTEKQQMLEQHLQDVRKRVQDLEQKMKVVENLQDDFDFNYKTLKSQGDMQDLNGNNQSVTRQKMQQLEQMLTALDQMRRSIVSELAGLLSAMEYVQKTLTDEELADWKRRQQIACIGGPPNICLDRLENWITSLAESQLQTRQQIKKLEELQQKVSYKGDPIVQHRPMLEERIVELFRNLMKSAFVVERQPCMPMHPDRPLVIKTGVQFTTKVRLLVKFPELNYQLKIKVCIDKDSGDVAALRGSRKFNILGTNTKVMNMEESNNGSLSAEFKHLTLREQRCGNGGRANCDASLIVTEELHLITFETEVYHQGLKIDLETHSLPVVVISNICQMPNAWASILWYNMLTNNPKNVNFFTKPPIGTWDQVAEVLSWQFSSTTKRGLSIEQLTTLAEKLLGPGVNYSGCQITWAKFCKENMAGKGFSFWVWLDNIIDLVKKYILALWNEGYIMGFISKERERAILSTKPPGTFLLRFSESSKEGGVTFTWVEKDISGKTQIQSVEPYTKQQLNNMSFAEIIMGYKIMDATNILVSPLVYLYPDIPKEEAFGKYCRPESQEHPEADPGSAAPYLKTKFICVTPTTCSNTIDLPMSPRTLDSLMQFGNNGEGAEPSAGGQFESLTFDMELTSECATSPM
The nature of series [2]: cells. Conditions: Homo sapiens, 72 h.
The nature of series [3]: Cytotoxicity against human 84EF cells assessed as cell viability after 3 days by Alamar Blue assay. Conditions: 72 h. (In general: Resazurin is reduced to fluorescent resorufin, in cell work by metabolically active cells.)
The nature of series [4]: Cytotoxicity against human 25EF cells assessed as cell viability after 3 days by Alamar Blue assay. Conditions: 72 h.
Series [5] is described as follows: Cytotoxicity against human 73EF cells assessed as cell viability after 3 days by Alamar Blue assay. Conditions: 72 h.
Series [6] in a line: Cytotoxicity against human 30M cells assessed as cell viability after 3 days by Alamar Blue assay. Conditions: 72 h.
A short description of series [7]: Cytotoxicity against human 67EF cells assessed as cell viability after 3 days by Alamar Blue assay. Conditions: 72 h.
Series [8] in a line: Cytotoxicity against human 73M cells assessed as cell viability after 8 days by Alamar Blue assay. The format is functional, cell-based. Conditions: 192 h.
The nature of series [9]: Cytotoxicity against human 30M cells assessed as cell viability after 8 days by Alamar Blue assay. The format is functional, cell-based. Conditions: 192 h.
The nature of series [10]: Cytotoxicity against HF2003 cells assessed as cell viability at 5 uM after 3 days by Alamar Blue assay. The format is cell-based. Conditions: human, 72 h. An outline of the steps: (§1)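 Normal human fetal astrocytes (healthy, non-tumor cells) were exposed to compounds at concentrations up to 5 μM, with viability as the cytotoxicity read-out.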
The target of series [11] is Tyrosine-protein kinase JAK1 (Homo sapiens) (UniProt P23458). The series is described as follows: Inhibition of JAK1 (unknown origin) at 5 uM after 120 mins.
Chain of Tyrosine-protein kinase JAK1 (Homo sapiens) (P23458 whole entry): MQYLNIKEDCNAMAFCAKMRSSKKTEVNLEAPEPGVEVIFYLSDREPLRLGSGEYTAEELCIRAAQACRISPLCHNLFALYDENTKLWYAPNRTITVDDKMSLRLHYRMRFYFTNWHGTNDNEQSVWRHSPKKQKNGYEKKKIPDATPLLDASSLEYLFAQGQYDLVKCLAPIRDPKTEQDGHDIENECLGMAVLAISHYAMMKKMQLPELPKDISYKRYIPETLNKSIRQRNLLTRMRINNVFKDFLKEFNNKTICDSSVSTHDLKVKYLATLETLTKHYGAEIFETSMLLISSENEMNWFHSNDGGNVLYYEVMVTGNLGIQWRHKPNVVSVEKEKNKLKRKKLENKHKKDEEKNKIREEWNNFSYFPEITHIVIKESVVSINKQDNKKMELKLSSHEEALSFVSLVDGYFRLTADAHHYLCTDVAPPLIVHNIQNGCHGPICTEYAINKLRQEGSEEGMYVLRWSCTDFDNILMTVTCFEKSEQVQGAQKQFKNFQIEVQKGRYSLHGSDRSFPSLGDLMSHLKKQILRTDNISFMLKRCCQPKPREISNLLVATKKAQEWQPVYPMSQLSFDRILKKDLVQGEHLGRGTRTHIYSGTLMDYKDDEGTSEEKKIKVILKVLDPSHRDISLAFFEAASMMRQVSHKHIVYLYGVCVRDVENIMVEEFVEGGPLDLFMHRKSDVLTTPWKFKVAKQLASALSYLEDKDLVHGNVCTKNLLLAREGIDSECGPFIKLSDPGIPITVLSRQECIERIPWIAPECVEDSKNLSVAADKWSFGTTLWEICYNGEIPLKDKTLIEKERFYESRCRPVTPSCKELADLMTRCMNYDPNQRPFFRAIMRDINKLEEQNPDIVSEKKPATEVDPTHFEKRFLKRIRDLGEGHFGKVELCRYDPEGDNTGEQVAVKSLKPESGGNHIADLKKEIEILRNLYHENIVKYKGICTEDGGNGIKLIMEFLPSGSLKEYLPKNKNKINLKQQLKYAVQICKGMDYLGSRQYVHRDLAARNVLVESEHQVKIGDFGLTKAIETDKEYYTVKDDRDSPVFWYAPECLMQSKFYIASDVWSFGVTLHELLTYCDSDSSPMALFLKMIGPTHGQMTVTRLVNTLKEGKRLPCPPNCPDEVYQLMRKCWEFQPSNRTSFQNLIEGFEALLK
A short description of series [12]: Cytotoxicity against HF2006 cells assessed as cell viability at 5 uM after 3 days by Alamar Blue assay. The format is cell-based. Conditions: human, 72 h. The method, boiled down: as §1
The species entered for series [13] is Homo sapiens. The series can be described thus: Inhibition of MAPK in human 147EF cells after 6 hrs by Western blotting analysis. The format is cell-based. In general terms: A western blot detects proteins with antibodies after separation by electrophoresis.
Series [14] has as its target Tyrosine-protein kinase JAK2 (Homo sapiens) (UniProt O60674). The series is described as follows: Inhibition of JAK2 (unknown origin) at 5 uM after 120 mins relative to control.
For series [15], the target named is Proto-oncogene tyrosine-protein kinase Src (Homo sapiens) (UniProt P12931). The series can be described thus: Inhibition of c-Src (unknown origin) at 5 uM after 120 mins relative to control.
Chain of Proto-oncogene tyrosine-protein kinase Src (Homo sapiens) (P12931 2-536 limits assumed): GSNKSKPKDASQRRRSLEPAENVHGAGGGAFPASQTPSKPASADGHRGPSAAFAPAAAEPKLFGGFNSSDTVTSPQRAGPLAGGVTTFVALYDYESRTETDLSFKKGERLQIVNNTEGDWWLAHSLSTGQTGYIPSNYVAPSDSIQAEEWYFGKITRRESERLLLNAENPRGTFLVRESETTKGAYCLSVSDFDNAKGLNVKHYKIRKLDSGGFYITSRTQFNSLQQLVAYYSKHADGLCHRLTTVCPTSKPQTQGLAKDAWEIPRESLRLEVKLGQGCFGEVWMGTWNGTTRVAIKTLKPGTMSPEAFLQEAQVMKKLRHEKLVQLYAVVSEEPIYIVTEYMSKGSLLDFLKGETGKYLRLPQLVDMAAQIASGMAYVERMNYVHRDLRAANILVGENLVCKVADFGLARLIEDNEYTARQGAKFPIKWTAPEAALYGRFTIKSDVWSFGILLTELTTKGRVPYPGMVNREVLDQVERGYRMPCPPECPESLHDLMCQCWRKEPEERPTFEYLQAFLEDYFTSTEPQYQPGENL
The target of series [16] is Mitogen-activated protein kinase 3 (Homo sapiens) (UniProt P27361). The series is described as follows: Inhibition of ERK1 (unknown origin) at 5 uM after 120 mins.
Chain of Mitogen-activated protein kinase 3 (Homo sapiens) (P27361 whole entry): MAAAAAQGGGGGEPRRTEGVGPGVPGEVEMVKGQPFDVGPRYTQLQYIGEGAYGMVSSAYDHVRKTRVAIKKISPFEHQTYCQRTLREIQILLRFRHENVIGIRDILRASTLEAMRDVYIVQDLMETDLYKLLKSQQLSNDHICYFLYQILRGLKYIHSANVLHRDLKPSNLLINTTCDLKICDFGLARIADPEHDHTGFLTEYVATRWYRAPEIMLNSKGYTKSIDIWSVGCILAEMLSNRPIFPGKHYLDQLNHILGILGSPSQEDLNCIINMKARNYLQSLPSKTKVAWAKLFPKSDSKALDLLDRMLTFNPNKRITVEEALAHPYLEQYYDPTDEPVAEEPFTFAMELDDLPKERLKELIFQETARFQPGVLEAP
Series [17] is filed under the species Homo sapiens. The series is described as follows: Inhibition of AKT in human 147EF cells after 6 hrs by Western blotting analysis. The format is cell-based.
The target in series [18] is RAC-alpha serine/threonine-protein kinase (Homo sapiens) (UniProt P31749). The series is described as follows: Inhibition of AKT1 (unknown origin) at 5 uM after 120 mins.
Chain of RAC-alpha serine/threonine-protein kinase (Homo sapiens) (P31749 whole entry): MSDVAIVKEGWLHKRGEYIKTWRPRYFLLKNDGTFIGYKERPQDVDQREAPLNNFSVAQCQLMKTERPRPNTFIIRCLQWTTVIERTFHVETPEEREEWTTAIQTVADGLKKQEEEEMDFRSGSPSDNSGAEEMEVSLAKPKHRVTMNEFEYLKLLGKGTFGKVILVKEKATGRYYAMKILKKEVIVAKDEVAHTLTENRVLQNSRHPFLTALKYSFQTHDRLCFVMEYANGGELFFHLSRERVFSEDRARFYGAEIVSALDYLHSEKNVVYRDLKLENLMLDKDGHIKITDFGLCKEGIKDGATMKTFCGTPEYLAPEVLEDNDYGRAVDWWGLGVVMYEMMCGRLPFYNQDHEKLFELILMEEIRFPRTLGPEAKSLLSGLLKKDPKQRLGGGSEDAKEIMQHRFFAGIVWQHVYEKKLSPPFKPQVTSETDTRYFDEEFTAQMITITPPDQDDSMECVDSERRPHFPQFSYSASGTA
Series [19] has as its target Proto-oncogene tyrosine-protein kinase Src (Homo sapiens) (UniProt P12931). The series is described as follows: Inhibition of Src in human 147EF cells after 6 hrs by Western blotting analysis. The format is cell-based.
For series [20], the target named is Epidermal growth factor receptor (Homo sapiens) (UniProt P00533). The series can be described thus: Inhibition of EGFR in human 147EF cells after 6 hrs by Western blotting analysis. The format is cell-based.
Series [21] addresses Tyrosine-protein kinase JAK2 (Homo sapiens) (UniProt O60674). The series can be described thus: Inhibition of JAK2 in human 147EF cells after 6 hrs by Western blotting analysis. The format is cell-based.
For series [22], the species on record is Homo sapiens. The series can be described thus: Inhibition of AKT phosphorylation in human 147EF cells at 0.1 to 1 uM after 3 hrs by Western blotting analysis. The format is cell-based.
Series [23] addresses T1, Signal transducer and activator of transcription 3. The series is described as follows: Inhibition of STAT3 phosphorylation at Y705 in human 147EF cells at 0.1 to 1 uM after 3 hrs by Western blotting analysis. The format is cell-based.
The species named for series [24] is Homo sapiens. The series is described as follows: Induction of apoptosis in human 147EF cells assessed as PARP cleavage at 0.1 to 1 uM after 3 hrs by Western blotting analysis. The format is functional, cell-based.

Chain of Tyrosine-protein kinase JAK2 (Homo sapiens) (O60674 whole entry): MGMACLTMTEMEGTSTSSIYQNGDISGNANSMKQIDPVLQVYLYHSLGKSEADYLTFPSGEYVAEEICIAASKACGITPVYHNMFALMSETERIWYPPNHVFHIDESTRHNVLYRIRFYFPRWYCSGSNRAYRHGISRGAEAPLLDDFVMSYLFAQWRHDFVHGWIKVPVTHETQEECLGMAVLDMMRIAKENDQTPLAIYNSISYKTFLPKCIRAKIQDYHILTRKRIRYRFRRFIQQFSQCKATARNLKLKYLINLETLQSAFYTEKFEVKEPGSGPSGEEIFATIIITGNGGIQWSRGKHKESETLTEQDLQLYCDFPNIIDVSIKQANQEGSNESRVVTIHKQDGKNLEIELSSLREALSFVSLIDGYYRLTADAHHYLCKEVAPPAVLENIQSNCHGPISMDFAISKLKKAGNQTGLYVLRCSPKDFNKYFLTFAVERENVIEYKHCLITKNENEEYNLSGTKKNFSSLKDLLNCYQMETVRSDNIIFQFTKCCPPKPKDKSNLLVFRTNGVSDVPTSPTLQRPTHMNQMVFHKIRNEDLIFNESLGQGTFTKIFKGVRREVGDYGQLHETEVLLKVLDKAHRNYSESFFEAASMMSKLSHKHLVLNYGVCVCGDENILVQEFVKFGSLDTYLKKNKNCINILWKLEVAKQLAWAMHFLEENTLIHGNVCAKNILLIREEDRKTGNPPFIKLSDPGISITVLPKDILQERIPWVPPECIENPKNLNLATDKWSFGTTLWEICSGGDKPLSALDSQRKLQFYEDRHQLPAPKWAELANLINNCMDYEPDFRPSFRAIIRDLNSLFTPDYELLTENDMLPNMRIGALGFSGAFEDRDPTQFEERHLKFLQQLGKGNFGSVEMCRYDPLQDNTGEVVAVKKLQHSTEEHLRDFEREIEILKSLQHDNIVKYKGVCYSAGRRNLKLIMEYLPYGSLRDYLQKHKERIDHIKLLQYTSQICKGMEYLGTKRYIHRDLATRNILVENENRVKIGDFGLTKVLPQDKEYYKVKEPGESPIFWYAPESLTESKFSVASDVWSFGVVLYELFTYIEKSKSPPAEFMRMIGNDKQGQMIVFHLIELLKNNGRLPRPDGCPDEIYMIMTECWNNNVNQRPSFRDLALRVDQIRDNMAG

Take `CCOC(=O)C(=O)Nc1ccc(N(Cc2ccc(C3CCCCC3)cc2)C(=O)CN(C)S(=O)(=O)c2c(F)c(F)c(F)c(F)c2F)cc1`: in series [1], the inhibition entry is “inactive”.
As to `CN(CC(=O)N(Cc1ccc(C2CCCCC2)cc1)c1ccc(C(=O)OCOC(=O)C(C)(C)C)cc1)S(=O)(=O)c1c(F)c(F)c(F)c(F)c1F`, the inhibition result in series [1] is “inactive”.
For `CN(CC(=O)N(Cc1ccc(C2CCCCC2)cc1)c1ccc(C(=O)O)c(F)c1)S(=O)(=O)c1c(F)c(F)c(F)c(F)c1F`, the IC50 in series [2] was 90 nM; in [3] it was 202 nM; in series [4], 592 nM; in series [5], 438 nM; in [6], 100 nM; in series [7], 214 nM. In series [1], the Ki was 10000 nM.
Take `CCOP(=O)(Cc1ccc(N(Cc2ccc(C3CCCCC3)cc2)C(=O)CN(C)S(=O)(=O)c2c(F)c(F)c(F)c(F)c2F)cc1)OCC`: the inhibition result in series [1] was “inactive”.
Same read-out and setting: the entry for `CN(CC(=O)N(Cc1ccc(C2CCCCC2)cc1)c1ccccc1)S(=O)(=O)c1c(F)c(F)c(F)c(F)c1F` is “inactive”.
With `C[C@H](NC(=O)/C(C#N)=C/c1cccc(Br)n1)c1ccccc1` [WP 1066], the IC50 is 2100 nM in series [8] and 1800 nM in series [9].
Take `CC(=O)OCOC(=O)c1ccc(N(Cc2ccc(C3CCCCC3)cc2)C(=O)CN(C)S(=O)(=O)c2c(F)c(F)c(F)c(F)c2F)cc1`: the inhibition result in series [1] is “inactive”.
Still for that read-out and setting: the entry for `COC(=O)c1ccc(N(Cc2ccc(C3CCCCC3)cc2)C(=O)CN(C)S(=O)(=O)c2c(F)c(F)c(F)c(F)c2F)cc1` is “inactive”.
In the case of `CC(=O)Oc1cc(N(Cc2ccc(C3CCCCC3)cc2)C(=O)CN(C)S(=O)(=O)c2c(F)c(F)c(F)c(F)c2F)ccc1C(=O)O`, the Activity result in series [10] and in [12] was “Non-toxic” in each case. In addition, the IC50 in series [2] was 272 nM; in series [3] it was 332 nM; in [4], 1140 nM; in [5], 1080 nM; in [6], 100 nM; in series [7] it was 436 nM. Moreover, the inhibition result in series [11], in series [13], in series [16], in [17], in series [18] and in [19] was “inactive” in each case. Also, the inhibition entry in series [20], in [1] and in series [21] was “inactive” in each case. The inhibition in [14] and in series [15] was 50% in each case.
Consider `CCOC(=O)c1ccc(N(Cc2ccc(C3CCCCC3)cc2)C(=O)CN(C)S(=O)(=O)c2c(F)c(F)c(F)c(F)c2F)cc1`, for which the inhibition result in series [1] is “inactive”.
Take `CN(CC(=O)N(Cc1ccc(C2CCCCC2)cc1)c1ccc(C(=O)O)c(O)c1)S(=O)(=O)c1c(F)c(F)c(F)c(F)c1F`: the inhibition entry in [22] and in series [23] was “Active” in each case. The outcome in series [24] was Active. Also, the IC50 in series [6] is 2000 nM.
Turning to `CN(CC(=O)N(Cc1ccc(C2CCCCC2)cc1)c1ccc(C(=O)NO)cc1)S(=O)(=O)c1c(F)c(F)c(F)c(F)c1F`, the Activity entry in [10] and in [12] was “Non-toxic” each time. Also, the inhibition result in series [11], in [13], in series [16], in series [17], in series [18] and in series [19] was “inactive” each time. Also, the inhibition result in series [20] and in series [21] was “inactive” in each case. Besides, the inhibition in series [14] and in series [15] was 50% each time.
